≈ marks a conversion by molar mass, not a printed value.
Assays:
[1] = system: Mycobacterium tuberculosis; assay: Antimycobacterial activity against Mycobacterium tuberculosis H37Rv ATCC 27294 culture in GAS media after 7 days by microplate alamar blue assay; format: functional; conditions: H37Rv ATCC 27294, 168 h
Procedure, shortened: (§1)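 Replicating Mtb H37Rv. The MIC is the concentration that inhibits growth of 90% of organisms. Media by line: GAS is glycerol-alanine-salts. GAST is iron-deficient glycerol-alanine-salts with Tween 80. 7H12 is 7H9 broth base with BSA, casein hydrolysate, catalase and palmitic acid. Values are reported in μM.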

[2] = system: Mycobacterium tuberculosis; assay: Antimycobacterial activity against Mycobacterium tuberculosis H37Rv ATCC 27294 culture in GAST media after 7 days by microplate alamar blue assay; format: functional; conditions: H37Rv ATCC 27294, 168 h; procedure, shortened: as §1
[3] = Metabolic stability in Sprague-Dawley rat liver microsomes assessed as compound remaining at 20 uM after 15 mins by LC/MS analysis; format: ADME, Microsome; conditions: read-out: Stability
[4] = Chemical stability in simulated gastric fluid assessed as compound remaining at 50 uM after 15 mins by LC/MS analysis; format: physicochemical; conditions: read-out: Stability
[5] = system: Vero; assay: Cytotoxicity against african green monkey Vero cells after 72 hrs by CellTiter assay; format: cell-based; conditions: Chlorocebus sabaeus
[6] = system: Mycobacterium tuberculosis; assay: Antimycobacterial activity against Mycobacterium tuberculosis H37Rv ATCC 27294 culture in 7H12 media after 7 days by microplate alamar blue assay; format: functional; conditions: H37Rv ATCC 27294, 168 h; procedure, shortened: as §1

Structure (SMILES)	MIC90 [1]	MIC90 [2]	remaining at 0.25 h, 20 µM [3]	remaining at 0.25 h, 50 µM [4]	IC50 [5]	MIC90 [6]
CCOC(=O)c1c(C)nc2cc(C)ccn12	65.1 µM (≈ 14.2 µg/mL)	64.1 µM (≈ 14 µg/mL)	–	–	–	–
CCOC(=O)c1nn(Cc2ccccc2)cc1N	126 µM (≈ 30.9 µg/mL)	> 128 µM	–	–	–	–
O=C(OCc1ccccc1)[C@@H]1COC(c2ccccc2OCc2ccccc2)=N1	–	–	5.2%	0.8%	–	–
Cc1nc2ncccn2c1C(=O)OCc1ccccc1	2.3 µM (≈ 0.615 µg/mL)	–	–	–	> 50 µM	4.7 µM (≈ 1.26 µg/mL)
Cc1cc(C)c(OC(=O)c2coc(-c3ccccc3)n2)c(C)c1	–	–	22%	1.4%	–	–
CCOC(=O)c1csc(-c2cccc(C(F)(F)F)c2)n1	59 µM (≈ 17.8 µg/mL)	61 µM (≈ 18.4 µg/mL)	–	–	–	–
O=C(Oc1cccc2c1CCCC2)c1coc(-c2ccccc2)n1	–	–	14.5%	1.8%	–	–
COc1ccc(CNC(=O)c2c(C)nc3cc(C)ccn23)cc1	–	–	33.6%	100%	–	–
Cc1cc(C)c(COC(=O)c2coc(-c3ccccc3)n2)c(C)c1	–	–	18.1%	5.6%	–	–
Cc1cccc(OC(=O)c2coc(-c3ccccc3)n2)c1C	–	–	4.9%	2%	–	–
CCOC(=O)c1c(C)nc2cc(C)cc(C)n12	> 79.5 µM	> 72.9 µM	–	–	–	–
O=C(OC1CCCCC1)c1coc(-c2ccccc2)n1	–	–	12.1%	0.5%	–	–
COc1ccc(-c2ccc(C(=O)OCc3ccccc3)cn2)cc1	1.9 µM (≈ 0.607 µg/mL)	–	–	–	–	9.5 µM (≈ 3.03 µg/mL)
CCCCCCNC(=O)c1csc(-c2ccccc2)n1	14 µM (≈ 4.04 µg/mL)	60 µM (≈ 17.3 µg/mL)	18.9%	0.1%	–	–
CC(C)(C)c1ccccc1OC(=O)c1coc(-c2ccccc2)n1	–	–	6.9%	0.7%	–	–
COc1cccc(CNC(=O)c2c(C)nc3cc(C)ccn23)c1	–	–	94%	100%	–	–
CCOC(=O)c1coc(-c2ccccc2)n1	19.5 µM (≈ 4.24 µg/mL)	7.5 µM (≈ 1.63 µg/mL)	–	–	–	–
CCOC(=O)c1c(-c2ccccc2)nc2ccccn12	86.5 µM (≈ 23 µg/mL)	68.2 µM (≈ 18.2 µg/mL)	–	–	–	–
CCOC(=O)c1nc(-c2ccccc2)sc1C(C)=O	63 µM (≈ 17.3 µg/mL)	124 µM (≈ 34.1 µg/mL)	–	–	–	–
CCCCCCNC(=O)c1coc(-c2ccccc2)n1	22 µM (≈ 5.99 µg/mL)	18 µM (≈ 4.9 µg/mL)	–	–	–	–
CCc1ccccc1COC(=O)c1c(C)nc2cc(C)ccn12	–	–	37%	100%	–	–
CCOC(=O)c1cc(-c2ccc([N+](=O)[O-])cc2)[nH]n1	> 128 µM	> 128 µM	–	–	–	–
CC(C)(C)c1cccc(C(C)(C)C)c1OC(=O)c1coc(-c2ccccc2)n1	–	–	5.3%	1.3%	–	–
COc1ccc(CNC(=O)c2csc(-c3ccccc3)n2)cc1OC	58 µM (≈ 20.6 µg/mL)	64 µM (≈ 22.7 µg/mL)	–	–	–	–
O=C(Oc1ccccc1N1CCCC1)c1coc(-c2ccccc2)n1	–	–	11.2%	0.1%	–	–
CCOC(=O)c1cnc2cc(C)c(N)cn12	> 128 µM	> 128 µM	–	–	–	–
CCc1ccccc1COC(=O)c1coc(-c2ccccc2)n1	–	–	3.2%	3.2%	–	–

Structure (SMILES)	MIC90 [1]	MIC90 [2]	remaining at 0.25 h, 20 µM [3]	remaining at 0.25 h, 50 µM [4]	IC50 [5]	MIC90 [6]
Cc1ccccc1OC(=O)c1coc(-c2ccccc2)n1	–	–	13.4%	1.5%	–	–
CCOC(=O)c1c(-c2ccccc2)nc2cc(C)ccn12	55.1 µM (≈ 15.4 µg/mL)	71.3 µM (≈ 20 µg/mL)	–	–	–	–
COc1ccc(CNC(=O)[C@@H]2CSC(c3ccccc3)=N2)cc1OC	80 µM (≈ 28.5 µg/mL)	> 128 µM	–	–	–	–
Cc1ccc(Cl)c(OC(=O)c2coc(-c3ccccc3)n2)c1	–	–	14%	0.9%	–	–
O=C(Oc1ccc(Cl)cc1Cl)c1coc(-c2ccccc2)n1	–	–	17.3%	0.8%	–	–
CCOC(=O)c1nc(-c2ccccc2)oc1C(F)(F)F	> 128 µM	> 128 µM	–	–	–	–
O=C(OCc1ccccc1)c1coc(-c2ccccc2Cl)n1	–	–	7.9%	1.1%	–	–
Cc1ccccc1COC(=O)c1coc(-c2ccccc2)n1	–	–	10.9%	3.1%	–	–
CCOC(=O)c1csc(-c2cccc(Cl)c2Cl)n1	41 µM (≈ 12.4 µg/mL)	39 µM (≈ 11.8 µg/mL)	–	–	–	–
O=C(OCc1ccccc1)[C@@H]1COC(c2ccc(F)c([N+](=O)[O-])c2)=N1	–	–	11.3%	0.6%	–	–
CCCCCCNC(=O)[C@@H]1CSC(c2ccccc2)=N1	23 µM (≈ 6.68 µg/mL)	58 µM (≈ 16.8 µg/mL)	–	–	–	–
O=C(OCc1ccccc1)c1coc(-c2ccccc2OCc2ccccc2)n1	–	–	3.5%	2.9%	–	–
CO[C@H]1/C=C/O[C@@]2(C)Oc3c(C)c(O)c4c(O)c(c(/C=N/N5CCN(C)CC5)c(O)c4c3C2=O)NC(=O)/C(C)=C\C=C\[C@H](C)[C@H](O)[C@@H](C)[C@@H](O)[C@@H](C)[C@H](OC(C)=O)[C@@H]1C [RIFAMPIN]	0.09 µM (≈ 0.0741 µg/mL)	0.2 µM (≈ 0.165 µg/mL)	–	–	–	0.04 µM (≈ 0.0329 µg/mL)
O=C(NC1CCCCC1)c1coc(-c2ccccc2)n1	14 µM (≈ 3.78 µg/mL)	30 µM (≈ 8.11 µg/mL)	–	–	–	–
CCOC(=O)c1csc(-c2ccc(C)cc2)n1	61 µM (≈ 15.1 µg/mL)	79 µM (≈ 19.5 µg/mL)	–	–	–	–
CCOC(=O)c1c(C)nc2c(C3CCCN3C)cccn12 (stereo unspecified)	> 64 µM	> 64 µM	–	–	–	–
COc1ccc(C2=N[C@H](C(=O)NCc3ccc(OC)c(OC)c3)CO2)cc1	> 128 µM	> 128 µM	–	–	–	–
CCOC(=O)c1c(C)nc2ccc(Cl)cn12	93.5 µM (≈ 22.3 µg/mL)	> 101 µM	–	–	–	–
Cc1ccn2c(C(=O)NCc3ccc(Cl)cc3)c(C)nc2c1	–	–	80.7%	94.3%	–	–
Cc1cc2nc(C)c(C(=O)OCc3ccccc3)n2c(C)n1	1.1 µM (≈ 0.325 µg/mL)	–	–	–	> 50 µM	5.3 µM (≈ 1.57 µg/mL)
O=C(Oc1ccccc1C(F)(F)F)c1coc(-c2ccccc2)n1	–	–	10.7%	1.2%	–	–
CC(C)(C)OC(=O)c1coc(-c2ccccc2)n1	> 64 µM	> 64 µM	42%	–	–	–
COc1ccccc1CNC(=O)c1c(C)nc2cc(C)ccn12	–	–	41.6%	100%	–	–
O=C(NC1CCCCC1)c1csc(-c2ccccc2)n1	15 µM (≈ 4.3 µg/mL)	15 µM (≈ 4.3 µg/mL)	3.3%	3.3%	–	–
CCOC(=O)c1c(-c2ccccc2)nc2ccc(Cl)cn12	63.1 µM (≈ 19 µg/mL)	> 128 µM	–	–	–	–
CCC(=O)c1ccccc1OC(=O)c1coc(-c2ccccc2)n1	–	–	8.7%	1.8%	–	–
Cc1ccn2c(C(=O)NCc3ccccc3Cl)c(C)nc2c1	–	–	58.9%	97.2%	–	–

Structure (SMILES)	MIC90 [1]	MIC90 [2]	remaining at 0.25 h, 20 µM [3]	remaining at 0.25 h, 50 µM [4]	IC50 [5]	MIC90 [6]
C[C@H](OC(=O)c1coc(-c2ccccc2)n1)c1ccccc1	–	–	5%	5%	–	–
O=C(NC1CCCCC1)[C@@H]1CSC(c2ccccc2)=N1	46 µM (≈ 13.3 µg/mL)	56 µM (≈ 16.2 µg/mL)	–	–	–	–
O=C(Oc1cccc(C(F)(F)F)c1)c1coc(-c2ccccc2)n1	–	–	13%	5.5%	–	–
CCCc1ccccc1OC(=O)c1coc(-c2ccccc2)n1	–	–	5.4%	0.9%	–	–
COc1ccc(CNC(=O)c2coc(-c3ccccc3)n2)cc1OC	81 µM (≈ 27.4 µg/mL)	> 128 µM	–	–	–	–
O=C(OCc1ccccc1)c1cc(-c2ccccc2)[nH]n1	3.5 µM (≈ 0.974 µg/mL)	> 64 µM	–	–	> 128 µM	> 38 µM
O=C(NC1CCCCC1)[C@@H]1COC(c2ccc(OC(F)(F)F)cc2)=N1	60 µM (≈ 21.4 µg/mL)	> 64 µM	–	–	–	–
O=C(Oc1c(Cl)cc(Cl)cc1Cl)c1coc(-c2ccccc2)n1	–	–	15.5%	1.3%	–	–
Cc1ccc(COC(=O)c2coc(-c3ccccc3)n2)c(C)c1	–	–	16.9%	1.4%	–	–
O=C(NCc1ccccc1)c1coc(-c2ccccc2)n1	> 65 µM	59 µM (≈ 16.4 µg/mL)	–	–	–	> 40 µM
CCc1ccccc1OC(=O)c1coc(-c2ccccc2)n1	–	–	8.5%	2.1%	–	–
O=C(OCc1ccccc1)[C@@H]1CSC(c2ccccc2)=N1	12.9 µM (≈ 3.84 µg/mL)	3.5 µM (≈ 1.04 µg/mL)	–	–	> 128 µM	11.6 µM (≈ 3.45 µg/mL)
CCOC(=O)c1c(C(F)(F)F)nc2ccccn12	> 128 µM	> 128 µM	–	–	–	–
CCOC(=O)c1n[nH]c(-c2cccc(C)c2)c1N	> 128 µM	> 128 µM	–	–	–	–
O=C(OCC1CC1)c1coc(-c2ccccc2)n1	–	–	3.3%	1.5%	–	–
O=C(Oc1ccccc1)c1coc(-c2ccccc2)n1	–	–	0.2%	0.2%	–	–
O=C(Oc1ccccc1N1CCOCC1)c1coc(-c2ccccc2)n1	–	–	5.4%	0.7%	–	–
O=C(OCc1ccccc1)c1coc(-c2ccc(F)c([N+](=O)[O-])c2)n1	–	–	10.9%	0.9%	–	–
O=C(OCc1ccccc1C(F)(F)F)c1coc(-c2ccccc2)n1	–	–	7.8%	0.8%	–	–
CCC(C)c1ccccc1OC(=O)c1coc(-c2ccccc2)n1 (stereo unspecified)	–	–	8.3%	0.2%	–	–
CCOC(=O)c1c(-c2ccccc2)nc2ccc(C)cn12	55.1 µM (≈ 15.4 µg/mL)	41 µM (≈ 11.5 µg/mL)	–	–	–	–
CCOC(=O)c1nc(-c2ccccc2)oc1C	> 128 µM	124 µM (≈ 28.7 µg/mL)	–	–	–	–
COc1ccc(-c2nc(C(=O)OCc3ccccc3)co2)cc1	–	–	11.8%	2.1%	–	–
CCCCCCCCOC(=O)c1coc(-c2ccccc2)n1	–	–	13.1%	1.1%	–	–
CCCCCCNC(=O)[C@@H]1COC(c2ccc(OC(F)(F)F)cc2)=N1	31 µM (≈ 11.1 µg/mL)	> 64 µM	–	–	–	–

From ChEMBL document CHEMBL2146467, “Generation and exploration of new classes of antitubercular agents: The optimization of oxazolines, oxazoles, thiazolines, thiazoles to imidazo[1,2-a]pyridines and isomeric 5,6-fused scaffolds” (Bioorg Med Chem, 2012)
